Results from different studies.
Lines come from different studies, so protocols differ.
Read-out: cell growth or viability

| Structure (SMILES) | cell line | assay | setting | IC50 [µM] |
| --- | --- | --- | --- | --- |
| COc1ccccc1C(=O)c1cc2c(-c3ccccc3)c(OC)ccc2o1 | L1210 |  | 48 h | > 50 |
| COc1cc2ccc(=O)oc2cc1OC | COLO 205 | MTT | 72 h | > 100 |
| COc1ccc(C(=O)c2cc3c(-c4ccccc4)c(OC)ccc3o2)cc1 | L1210 |  | 48 h | 2.8 |
| Cc1ccc(-c2cc(COCc3ccc(C(C)C)cc3)c3cccnc3c2O)cc1 | MDA-MB-453 | MTS | 72 h | 0.9 |
| COc1cc(OC)cc(C(=O)c2cc3c(-c4ccccc4)c(O)ccc3o2)c1 | L1210 |  | 48 h | 19 |
| C[C@@H]1O[C@@H](O[C@H]2C[C@@H](O)[C@]3(CO)[C@H]4[C@H](O)C[C@]5(C)[C@@H](C6=CC(=O)OC6)CC[C@]5(O)[C@@H]4CC[C@]3(O)C2)[C@H](O)[C@H](O)[C@H]1O | GISTT1 | resazurin | 72 h | 0.21 |
| CCC(=O)Nc1cc(Nc2nc(Nc3cnn(C)c3)c3sccc3n2)c(OC)cc1N(C)CCN(C)C | NCI-H460 | MTT |  | > 50 |
| Nc1nc(F)nc2c1ncn2[C@@H]1O[C@H](COP(=O)(O)O)[C@@H](O)[C@@H]1O | GISTT1 |  | 72 h | 0.53 |
| COc1cc(-c2oc3cc(O)cc(O)c3c(=O)c2O)ccc1O | SCaBER | ATP luminescence | 72 h | 43.2 |
| CC(C)[C@H](N)c1nc2cc(N3CCNCC3)sc2c(=O)[nH]1 | COLO 205 | MTT |  | > 10 |
| CC(C)C[C@H](NC(=O)[C@H](Cc1ccccc1)NC(=O)c1cnccn1)B(O)O | NCI-H1838 | ATP luminescence |  | 0.053 |
| Nc1nc(Cl)nc2c1ncn2[C@@H]1O[C@H](CO)[C@@H](O)[C@@H]1F | GISTT1 | resazurin | 72 h | > 1 |
| O=C1Nc2ccccc2C(=O)CCc2cc(O)ccc21 | L6 |  |  | 84 |
| O=c1[nH]cc(F)c(=O)[nH]1 | L1210 |  | 48 h | 0.49 |
| CO/N=C1\CCc2ccccc2C(=O)Nc2ccccc21 | L6 |  |  | 250 |
| O=C1C(=Cc2ccccc2)CN(C(=O)c2ccc(C(=O)N3CC(=Cc4ccccc4)C(=O)C(=Cc4ccccc4)C3)cc2)CC1=Cc1ccccc1 | L1210 |  |  | > 500 |
| O=C(O)c1ccc2c(c1)C(=O)CCc1ccccc1C(=O)N2 | L6 |  |  | 220 |
| CC(=O)[C@]1(O)Cc2c(O)c3c(c(O)c2[C@@H](O[C@H]2C[C@H](N)[C@H](O)[C@H](C)O2)C1)C(=O)c1ccccc1C3=O | GISTT1 |  | 72 h | 0.09 |
| CC(C)=CCC/C(C)=C/COc1ccc2ccc(=O)oc2c1 | COLO 205 | MTT | 24 h | 55.1 |

| Structure (SMILES) | cell line | assay | setting | IC50 [µM] |
| --- | --- | --- | --- | --- |
| COc1cc(OC)cc(C(=O)c2cc3c(-c4ccccc4)c(OC)ccc3o2)c1 | L1210 |  | 48 h | > 50 |
| CCC1=C[C@@H]2CN(C1)Cc1c([nH]c3ccccc13)[C@@](C(=O)OC)(c1cc3c(cc1OC)N(C)[C@H]1[C@@](O)(C(=O)OC)[C@H](OC(C)=O)[C@]4(CC)C=CCN5CC[C@]31[C@@H]54)C2 | GISTT1 | resazurin | 72 h | 0.23 |
| CCN1CCN(c2ccc(Nc3cc(N(C)C(=O)Nc4c(Cl)c(OC)cc(OC)c4Cl)ncn3)cc2)CC1 | MDA-MB-453 | ATP luminescence | 96 h | > 1 |
| COc1cc(NS(C)(=O)=O)ccc1Nc1c2ccccc2nc2ccccc12 | GISTT1 | resazurin | 72 h | 0.31 |
| CCC(=O)Nc1cc(Nc2nc(N3CCc4sccc4C3)c3cccnc3n2)c(OC)cc1N1CCN(CCO)CC1 | NCI-H460 | MTT |  | > 50 |
| C=C[C@H]1C[N@@]2CC[C@H]1C[C@@H]2[C@@H](O)c1ccnc2ccc(OC)cc12 | MDCK-II | MTT | 48 h | 267 |
| O=C1Nc2ccc(S(F)(F)(F)(F)F)cc2C(=O)CCc2ccccc21 | L6 |  |  | 2.8 |
| CC(C)[C@H](N)c1nc2cc(-c3cn[nH]n3)sc2c(=O)[nH]1 | COLO 205 | MTT |  | 3.79 |
| CC(C)[C@H](N)C(=O)N1CCC[C@H]1B(O)O | RS4-11 | ATP luminescence | 24 h | 0.147 |
| O=c1c(O)c(-c2cc(O)c(O)c(O)c2)oc2cc(O)cc(O)c12 | SCaBER | ATP luminescence | 72 h | 30.3 |
| CC(C)n1c(/C=C/C(O)CC(O)CC(=O)O)c(-c2ccc(F)cc2)c2ccccc21 (centres unmarked) | L1210 | MTS | 96 h | 2.3 |
| O=C1Nc2ccccc2C(=O)CCc2cc(F)ccc21 | L6 |  |  | 96 |
| CC[C@@H](C)[C@H](N)C(=O)N1Cc2ccccc2C1 | RS4-11 | ATP luminescence | 24 h | 71.1 |
| O=C1Nc2ccccc2C(=NO)CCc2ccccc21 | L6 |  |  | > 380 |
| CCN(CC)CCCC(C)Nc1ccnc2cc(Cl)ccc12 (centres unmarked) | GISTT1 | resazurin | 72 h | > 1 |
| COc1ccc2c(c1)C(=O)CCc1ccccc1C(=O)N2 | L6 |  |  | 47 |
| CC(C)C[C@H](NC(=O)[C@H](Cc1ccccc1)NC(=O)c1cnccn1)B(O)O | GISTT1 | resazurin | 72 h | < 0.07 |
| NC(=O)c1ccc2c(c1)C(=O)CCc1ccccc1C(=O)N2 | L6 |  |  | > 340 |
| O=C(c1ccccc1)c1cc2c(-c3ccccc3)c(O)ccc2o1 | L1210 |  | 48 h | 37 |
